In brackets after ≈: the same amount, converted by molar mass. Activity calls are given as the source filed them. The rule behind the calls is not given here.
Columns and labels:
Candida albicans [1] = assay: Antimicrobial activity against Candida albicans ATCC 10231 at 380 ug by Kirby-Bauer disk diffusion test; format: functional, organism-based
Procedure, shortened: (§1)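 Modified Kirby-Bauer disc diffusion on Muller-Hinton agar. Inhibition-zone diameter, disc diameter included, measured with a ruler from under the plate and recorded in mm.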

[2] = Dissolution of the compound in phosphate buffer at pH 6.8 measured over 12 hrs using solid lipid nanoparticle formulation by dialysis bag diffusion method; format: physicochemical; settings: artificial membrane, pH 6.8, 12 h
Procedure, shortened: (§2)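 SLNs made by hot emulsification-ultrasonication with Compritol as lipid and 3% Pluronic F68 aqueous phase. Homogenized at 10,000 rpm and 75 °C for 15 min, then probe-sonicated 10 min.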

[3] = Dissolution of the compound in phosphate buffer at pH 6.8 measured within 2 hrs by dialysis bag diffusion method; format: physicochemical; settings: artificial membrane, pH 6.8, 2 h
Procedure, shortened: (§3)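 Formula or compound suspension (3 ml) in 12 kDa MWCO dialysis bags, in 500 ml enzyme-free phosphate buffer pH 6.8, 37 °C, 50 rpm. 5 ml samples taken with replacement over 12 h. Cumulative % release determined by UV absorbance against a calibration curve.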

[4] = Permeability of the compound in simulated dialysis membrane at pH 6.8 measured within 6 hrs by Franz diffusion cell-based spectrophotometric method; format: ADME, cell membranes; settings: artificial membrane, pH 6.8, 6 h
Procedure, shortened: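 Franz cell with dialysis membrane. 1 ml of SLN formula or compound suspension in the donor chamber; receptor holds phosphate buffer pH 6.8 at 37 °C, magnetically stirred. Receptor sampled with replacement over 6 h; concentration by UV absorbance against a calibration curve.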

[5] = Permeability of the compound in simulated dialysis membrane at pH 6.8 measured within 6 hrs using solid lipid nanoparticle formulation by Franz diffusion cell-based spectrophotometric method; format: ADME, cell membranes; settings: artificial membrane, pH 6.8, 6 h; procedure, shortened: as §2
Staphylococcus aureus [6] = assay: Antimicrobial activity against Staphylococcus aureus ATCC 29213 assessed as diameter of inhibition zone at 380 ug by Kirby-Bauer disk diffusion test; format: functional; procedure, shortened: as §1
Staphylococcus aureus [7] = assay: Antimicrobial activity against Staphylococcus aureus ATCC 29213 measured after 18 hrs by broth microdilution method; format: functional; settings: ATCC 29213, 18 h
Procedure, shortened: (§4)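 Broth microdilution in 96-well plates. Compound stock 10 mg/ml in DMSO, two-fold serial dilutions from final 1024 to 0.5 µg/ml in water plus double-strength nutrient broth. Inoculum from direct colony suspension in saline adjusted to 0.5 McFarland, final 5 × 10⁵ CFU per well, used within 15 min. Positive and negative control rows.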

Escherichia coli [8] = assay: Antimicrobial activity against Escherichia coli ATCC 25922 measured after 18 hrs by broth microdilution method; format: functional; settings: ATCC 25922, 18 h; procedure, shortened: as §4
Klebsiella pneumoniae [9] = assay: Antimicrobial activity against Klebsiella pneumoniae ATCC 700603 measured after 18 hrs by broth microdilution method; format: functional; settings: Klebsiella pneumoniae, 700603, 18 h; procedure, shortened: as §4
Proteus mirabilis [10] = assay: Antimicrobial activity against Proteus mirabilis ATCC 14153 measured after 18 hrs by broth microdilution method; format: functional; settings: ATCC 14153, 18 h; procedure, shortened: as §4
Pseudomonas aeruginosa [11] = assay: Antimicrobial activity against Pseudomonas aeruginosa ATCC 27853 measured after 18 hrs by broth microdilution method; format: functional; settings: ATCC 27853, 18 h; procedure, shortened: as §4
Acinetobacter baumannii [12] = assay: Antimicrobial activity against clinical isolate of Acinetobacter baumannii measured after 18 hrs by broth microdilution method; format: functional; procedure, shortened: as §4
Candida albicans [13] = assay: Antimicrobial activity against Candida albicans ATCC 10231 measured after 18 hrs by broth microdilution method; format: functional; settings: ATCC 10231, 18 h; procedure, shortened: as §4
Staphylococcus aureus [14] = assay: Antimicrobial activity against Staphylococcus aureus ATCC 29213 measured after 18 hrs using solid lipid nanoparticle formulation by broth microdilution method; format: functional; settings: ATCC 29213, 18 h; procedure, shortened: as §4
Escherichia coli [15] = assay: Antimicrobial activity against Escherichia coli ATCC 25922 measured after 18 hrs using solid lipid nanoparticle formulation by broth microdilution method; format: functional; settings: ATCC 25922, 18 h; procedure, shortened: as §4
Klebsiella pneumoniae [16] = assay: Antimicrobial activity against Klebsiella pneumoniae ATCC 700603 measured after 18 hrs using solid lipid nanoparticle formulation by broth microdilution method; format: functional; settings: Klebsiella pneumoniae, 700603, 18 h; procedure, shortened: as §4
Proteus mirabilis [17] = assay: Antimicrobial activity against Proteus mirabilis ATCC 14153 measured after 18 hrs using solid lipid nanoparticle formulation by broth microdilution method; format: functional; settings: ATCC 14153, 18 h; procedure, shortened: as §4
Pseudomonas aeruginosa [18] = assay: Antimicrobial activity against Pseudomonas aeruginosa ATCC 27853 measured after 18 hrs using solid lipid nanoparticle formulation by broth microdilution method; format: functional; settings: ATCC 27853, 18 h; procedure, shortened: as §4
Acinetobacter baumannii [19] = assay: Antimicrobial activity against clinical isolate of Acinetobacter baumannii measured after 18 hrs using solid lipid nanoparticle formulation by broth microdilution method; format: functional; procedure, shortened: as §4
Candida albicans [20] = assay: Antimicrobial activity against Candida albicans ATCC 10231 measured after 18 hrs using solid lipid nanoparticle formulation by broth microdilution method; format: functional; settings: ATCC 10231, 18 h; procedure, shortened: as §4
[21] = Dissolution of the compound in phosphate buffer at pH 6.8 measured after 2 hrs by dialysis bag diffusion method; format: physicochemical; settings: artificial membrane, pH 6.8, 2 h; procedure, shortened: as §3
Escherichia coli [22] = assay: Antimicrobial activity against Escherichia coli ATCC 25922 assessed as diameter of inhibition zone at 380 ug by Kirby-Bauer disk diffusion test; format: functional; settings: read-out: DIZ; procedure, shortened: as §1
Klebsiella pneumoniae [23] = assay: Antimicrobial activity against Klebsiella pneumoniae ATCC 700603 assessed as diameter of inhibition zone at 380 ug by Kirby-Bauer disk diffusion test; format: functional; settings: read-out: DIZ; procedure, shortened: as §1
Proteus mirabilis [24] = assay: Antimicrobial activity against Proteus mirabilis ATCC 14153 assessed as diameter of inhibition zone at 380 ug by Kirby-Bauer disk diffusion test; format: functional; settings: read-out: DIZ; procedure, shortened: as §1
Pseudomonas aeruginosa [25] = assay: Antimicrobial activity against Pseudomonas aeruginosa ATCC 27853 assessed as diameter of inhibition zone at 380 ug by Kirby-Bauer disk diffusion test; format: functional; settings: read-out: DIZ; procedure, shortened: as §1
Acinetobacter baumannii [26] = assay: Antimicrobial activity against clinical isolate of Acinetobacter baumannii assessed as diameter of inhibition zone at 380 ug by Kirby-Bauer disk diffusion test; format: functional; settings: read-out: DIZ; procedure, shortened: as §1

Row | Activity [2] | Activity [3] | permeability [4] | permeability [5] | MIC (Staphylococcus aureus [7]) | MIC (Escherichia coli [8]) | MIC (Klebsiella pneumoniae [9]) | MIC (Proteus mirabilis [10]) | MIC (Pseudomonas aeruginosa [11]) | MIC (Acinetobacter baumannii [12]) | MIC (Candida albicans [13]) | MIC (Staphylococcus aureus [14]) | MIC (Escherichia coli [15]) | MIC (Klebsiella pneumoniae [16]) | MIC (Proteus mirabilis [17]) | MIC (Pseudomonas aeruginosa [18]) | MIC (Acinetobacter baumannii [19]) | MIC (Candida albicans [20]) | SMILES | Activity (Candida albicans [1]) | other results
1 | 93.3% | 95.2% | 60.7% | 100% | ≤ 0.5 µg/mL | 128 µg/mL (≈ 539 µM) | > 1020 µg/mL | 128 µg/mL (≈ 539 µM) | 1020 µg/mL (≈ 4320 µM) | > 1020 µg/mL | > 1020 µg/mL | ≤ 0.5 µg/mL | 64 µg/mL (≈ 270 µM) | 1020 µg/mL (≈ 4320 µM) | 64 µg/mL (≈ 270 µM) | > 1020 µg/mL | 256 µg/mL (≈ 1080 µM) | > 1020 µg/mL | COc1ccc([C@@H]2[C@@H](O)[C@H](O)[C@@H](C)N2C)cc1 | inactive | zone of inhibition at 380 µg/disc (Staphylococcus aureus [6]; read-out: DIZ): 32 mm
2 | 90.1% | 100% | 56.3% | 100% | > 1020 µg/mL | 128 µg/mL (≈ 578 µM) | 1020 µg/mL (≈ 4630 µM) | 1020 µg/mL (≈ 4630 µM) | 1020 µg/mL (≈ 4630 µM) | 256 µg/mL (≈ 1160 µM) | > 1020 µg/mL | 1020 µg/mL (≈ 4630 µM) | 512 µg/mL (≈ 2310 µM) | 512 µg/mL (≈ 2310 µM) | 512 µg/mL (≈ 2310 µM) | 1020 µg/mL (≈ 4630 µM) | 64 µg/mL (≈ 289 µM) | > 1020 µg/mL | Cc1ccc([C@@H]2[C@@H](O)[C@H](O)[C@@H](C)N2C)cc1 | inactive | –
3 | 92.2% | – | 72.9% | 100% | 4 µg/mL (≈ 13.4 µM) | 64 µg/mL (≈ 214 µM) | 512 µg/mL (≈ 1710 µM) | 1020 µg/mL (≈ 3420 µM) | 1020 µg/mL (≈ 3420 µM) | 512 µg/mL (≈ 1710 µM) | > 1020 µg/mL | 4 µg/mL (≈ 13.4 µM) | 16 µg/mL (≈ 53.5 µM) | > 1020 µg/mL | 128 µg/mL (≈ 428 µM) | > 1020 µg/mL | 256 µg/mL (≈ 855 µM) | > 1020 µg/mL | COc1cc([C@@H]2[C@@H](O)[C@H](O)[C@@H](C)N2C)c(F)c(C)c1OC | inactive | Activity [21]: 78.2%; growth inhibition (GI) (Staphylococcus aureus [6]): Active
4 | 91.2% | 100% | 49.8% | 100% | 1020 µg/mL (≈ 4940 µM) | 16 µg/mL (≈ 77.2 µM) | 1020 µg/mL (≈ 4940 µM) | 4 µg/mL (≈ 19.3 µM) | 1020 µg/mL (≈ 4940 µM) | 128 µg/mL (≈ 618 µM) | > 1020 µg/mL | 1020 µg/mL (≈ 4940 µM) | 16 µg/mL (≈ 77.2 µM) | > 1020 µg/mL | 2 µg/mL (≈ 9.65 µM) | 512 µg/mL (≈ 2470 µM) | 16 µg/mL (≈ 77.2 µM) | > 1020 µg/mL | C[C@@H]1[C@@H](O)[C@H](O)[C@@H](c2ccccc2)N1C | inactive | zone of inhibition at 380 µg/disc (Escherichia coli [22]): 40 mm; zone of inhibition at 380 µg/disc (Klebsiella pneumoniae [23]): 22 mm; zone of inhibition at 380 µg/disc (Proteus mirabilis [24]): 34 mm; zone of inhibition at 380 µg/disc (Pseudomonas aeruginosa [25]): 18 mm; zone of inhibition at 380 µg/disc (Acinetobacter baumannii [26]): 32 mm
